Among the data in ChEMBL document CHEMBL3808349, “Antineoplastic Agents. 585. Isolation of Bridelia ferruginea Anticancer Podophyllotoxins and Synthesis of 4-Aza-podophyllotoxin Structural Modifications” (2016) are GI50 and EC50 values, retold here.

Values after ≈ are worked out from the molar mass of the structure shown. Where only a bound is given, the exact number is not on record here.

Common to all, as to type: functional
One assay concerns MCF7. Nature of the assay: Growth inhibition of human MCF7 cells measured after 48 hrs by sulforhodamine B assay. To be noted: MCF7, 48 h. The gist of the method: (§1)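 Cells were seeded in RPMI1640 with 5% fetal bovine serum and incubated 24 h before serial dilutions of sample were added. After 48 h exposure, cells were fixed with trichloroacetic acid and stained with sulforhodamine B, and optical density was read by plate reader.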

Assay [1] is described as follows: Growth inhibition of human SF268 cells measured after 48 hrs by sulforhodamine B assay. Particulars: SF-268, 48 h. In outline: as §1
Assay [2] is described as follows: Growth inhibition of human DU145 cells measured after 48 hrs by sulforhodamine B assay. Particulars: DU-145, 48 h. The gist of the method:
as §1

Another assay relates to NCI-H460. Put plainly: Growth inhibition of human NCI-H460 cells measured after 48 hrs by sulforhodamine B assay. To be noted: NCI-H460, 48 h. In outline:
as §1

The nature of assay [3]: Growth inhibition of human KM20L2 cells measured after 48 hrs by sulforhodamine B assay. To be noted: KM-20L2, 48 h. In outline:
as §1

Assay [4] can be described thus: Growth inhibition of human BxPC3 cells measured after 48 hrs by sulforhodamine B assay. To be noted: BXPC-3, 48 h. The gist of the method:
as §1

The test system of a further assay is P388. Nature of the assay: Growth inhibition of mouse P388 cells measured after 48 hrs by sulforhodamine B assay. To be noted: P388, 48 h, read-out: ED50 (the source's name).

As for `COc1cc(-c2c3c(nc4cc5c(cc24)OCO5)COC3=O)cc(OC)c1OC`, the GI50 stood at 3.4 µg/mL (≈ 8.6 µM) with MCF7; 2.4 µg/mL (≈ 6.07 µM) in assay [1]; 2.4 µg/mL (≈ 6.07 µM) in assay [2]; 2.8 µg/mL (≈ 7.08 µM) in the assay on NCI-H460; 2.1 µg/mL (≈ 5.31 µM) in assay [3]; 4.1 µg/mL (≈ 10.4 µM) in assay [4]. Also, the EC50 in the assay with P388 amounted to 3.6 µg/mL (≈ 9.11 µM).
Take `COc1cc(C2C3=C(COC3=O)N(CCO)c3cc4c(cc32)OCO4)cc(OC)c1OC` (stereo not drawn): the GI50 stood at 0.37 µg/mL (≈ 0.838 µM) in the assay on MCF7; 0.41 µg/mL (≈ 0.929 µM) in assay [1]; 1.3 µg/mL (≈ 2.94 µM) in assay [2]; 0.58 µg/mL (≈ 1.31 µM) in the assay on NCI-H460; 0.52 µg/mL (≈ 1.18 µM) in assay [3]; 0.6 µg/mL (≈ 1.36 µM) in assay [4]. Besides, the EC50 in the assay on P388 turned out to be 2 µg/mL (≈ 4.53 µM).
`COc1cc(C2C3=C(COC3=O)N(C3CCCC3)c3cc4c(cc32)OCO4)cc(OC)c1O` (stereo not drawn): the GI50 in the assay with MCF7 was found to be 0.32 µg/mL (≈ 0.709 µM); in assay [1], 0.39 µg/mL (≈ 0.864 µM); in assay [2] it was 0.41 µg/mL (≈ 0.908 µM); with NCI-H460, 0.33 µg/mL (≈ 0.731 µM); in assay [3], 2.1 µg/mL (≈ 4.65 µM); in assay [4], 0.53 µg/mL (≈ 1.17 µM).
`COc1cc(C2C3=C(COC3=O)Nc3cc(OC)c(OC)c(OC)c32)cc(Br)c1OC` (stereo not drawn): the GI50 with MCF7 was found to be 0.12 µg/mL (≈ 0.244 µM); in assay [1] it was 0.11 µg/mL (≈ 0.223 µM); in assay [2], 0.42 µg/mL (≈ 0.853 µM); in the assay with NCI-H460 it was 0.35 µg/mL (≈ 0.711 µM); in assay [4] it was 0.56 µg/mL (≈ 1.14 µM). In the assay on P388, the EC50 stood at 0.11 µg/mL (≈ 0.223 µM).
As to `COc1cc(C2C3=C(COC3=O)N(CCN3CCOCC3)c3cc4c(cc32)OCO4)cc(OC)c1OC` (stereo not drawn), the GI50 in the assay with MCF7 is 0.89 µg/mL (≈ 1.74 µM); in assay [1], 2.6 µg/mL (≈ 5.09 µM); in assay [2] it was 2 µg/mL (≈ 3.92 µM); with NCI-H460 it was 3 µg/mL (≈ 5.88 µM); in assay [3], 2.5 µg/mL (≈ 4.9 µM); in assay [4], 3.5 µg/mL (≈ 6.86 µM). Besides, in the assay on P388, the EC50 turned out to be 2.6 µg/mL (≈ 5.09 µM).
For the compound `COc1cc(C2C3=C(COC3=O)N(CCCn3ccnc3)c3cc4c(cc32)OCO4)cc(OC)c1OC` (stereo not drawn), the 50% growth inhibitory concentration (GI50) in the assay on MCF7 is 0.64 µg/mL (≈ 1.27 µM); in assay [1] it was 2.5 µg/mL (≈ 4.95 µM); in assay [2], 2.1 µg/mL (≈ 4.15 µM); with NCI-H460, 3 µg/mL (≈ 5.93 µM); in assay [3] it was 2.2 µg/mL (≈ 4.35 µM); in assay [4], 2.9 µg/mL (≈ 5.74 µM). For the same compound, the EC50 in the assay on P388 was found to be 2 µg/mL (≈ 3.96 µM).
Turning to `COc1cc(C2C3=C(COC3=O)N(CCN3CCCCC3)c3cc4c(cc32)OCO4)cc(OC)c1OC` (stereo not drawn), the 50% growth inhibitory concentration (GI50) in the assay on MCF7 is more than 10 µg/mL; in assay [1], more than 10 µg/mL; in assay [2], more than 10 µg/mL; in the assay on NCI-H460, more than 10 µg/mL; in assay [3] it was more than 10 µg/mL; in assay [4], 4.4 µg/mL (≈ 8.65 µM). For the same compound, the EC50 in the assay on P388 is 1.7 µg/mL (≈ 3.34 µM).
In the case of `COc1cc(C2C3=C(COC3=O)N(C)c3cc4c(cc32)OCO4)cc(OC)c1OC` (stereo not drawn), the GI50 with MCF7 was 0.034 µg/mL (≈ 0.0826 µM); in assay [1], 0.029 µg/mL (≈ 0.0705 µM); in assay [2] it was 0.026 µg/mL (≈ 0.0632 µM); in the assay with NCI-H460 it was 0.032 µg/mL (≈ 0.0778 µM); in assay [3], 0.032 µg/mL (≈ 0.0778 µM); in assay [4], 0.049 µg/mL (≈ 0.119 µM). For the same compound, the EC50 with P388 turned out to be 0.027 µg/mL (≈ 0.0656 µM).
Regarding `COc1cc(C2C3=C(COC3=O)Nc3cc4c(cc32)OCO4)cc(OC)c1O` (stereo not drawn), the concentration for 50% growth inhibition (GI50) with MCF7 worked out at 0.025 µg/mL (≈ 0.0652 µM); in assay [1], 0.026 µg/mL (≈ 0.0678 µM); in assay [2], 0.033 µg/mL (≈ 0.0861 µM); in the assay on NCI-H460 it was 0.027 µg/mL (≈ 0.0704 µM); in assay [3] it was 0.032 µg/mL (≈ 0.0835 µM); in assay [4], 0.028 µg/mL (≈ 0.073 µM). For the same compound, the EC50 in the assay on P388 stood at 0.028 µg/mL (≈ 0.073 µM).
`COc1cc(C2C3=C(COC3=O)N(CCN(C)C)c3cc4c(cc32)OCO4)cc(OC)c1OC` (stereo not drawn): the concentration for 50% growth inhibition (GI50) in the assay on MCF7 was determined as 0.29 µg/mL (≈ 0.619 µM); in assay [1], 0.46 µg/mL (≈ 0.982 µM); in assay [2], 2.5 µg/mL (≈ 5.34 µM); with NCI-H460, 1 µg/mL (≈ 2.13 µM); in assay [3] it was 0.51 µg/mL (≈ 1.09 µM); in assay [4] it was 0.43 µg/mL (≈ 0.918 µM). Moreover, the EC50 with P388 came to 0.18 µg/mL (≈ 0.384 µM).
On to `COc1cc(C2C3=C(COC3=O)N(CCc3ccc(F)cc3)c3cc4c(cc32)OCO4)cc(OC)c1O` (stereo not drawn), for which the 50% growth inhibitory concentration (GI50) came out at 0.34 µg/mL (≈ 0.673 µM) in the assay on MCF7; 0.48 µg/mL (≈ 0.95 µM) in assay [1]; 0.38 µg/mL (≈ 0.752 µM) in assay [2]; 0.36 µg/mL (≈ 0.712 µM) with NCI-H460; 1.4 µg/mL (≈ 2.77 µM) in assay [4]. Moreover, the EC50 in the assay with P388 is 0.21 µg/mL (≈ 0.415 µM).
On to `COc1cc(C2C3=C(COC3=O)N(Cc3ccc(F)cc3)c3cc4c(cc32)OCO4)cc(OC)c1OC` (stereo not drawn), for which the concentration for 50% growth inhibition (GI50) worked out at 0.037 µg/mL (≈ 0.0732 µM) with MCF7; 0.03 µg/mL (≈ 0.0593 µM) in assay [1]; 0.047 µg/mL (≈ 0.093 µM) in assay [2]; 0.031 µg/mL (≈ 0.0613 µM) in the assay with NCI-H460; 0.033 µg/mL (≈ 0.0653 µM) in assay [3]; 0.046 µg/mL (≈ 0.091 µM) in assay [4]. In addition, the EC50 with P388 came to 1.9 µg/mL (≈ 3.76 µM).
As for `COc1cc(C2C3=C(COC3=O)N(Cc3ccco3)c3cc4c(cc32)OCO4)cc(OC)c1O` (stereo not drawn), the 50% growth inhibitory concentration (GI50) is 0.054 µg/mL (≈ 0.117 µM) in the assay with MCF7; 0.061 µg/mL (≈ 0.132 µM) in assay [1]; 0.39 µg/mL (≈ 0.842 µM) in assay [2]; 0.24 µg/mL (≈ 0.518 µM) in the assay with NCI-H460; 1 µg/mL (≈ 2.16 µM) in assay [4]. In the assay with P388, the EC50 worked out at 0.89 µg/mL (≈ 1.92 µM).
Regarding `COc1cc(C2C3=C(COC3=O)N(C3CCCC3)c3cc4c(cc32)OCO4)cc(OC)c1OC` (stereo not drawn), the GI50 in the assay on MCF7 was 0.045 µg/mL (≈ 0.0967 µM); in assay [1] it was 0.062 µg/mL (≈ 0.133 µM); in assay [2], 0.27 µg/mL (≈ 0.58 µM); in the assay with NCI-H460, 0.16 µg/mL (≈ 0.344 µM); in assay [3] it was 0.12 µg/mL (≈ 0.258 µM); in assay [4], 0.083 µg/mL (≈ 0.178 µM).
